How the values were obtained:
Format in all cases: binding
Munc13-1 C1 (WT) [1] = molecular target: T1, Munc13-1 C1 (WT) (Rattus norvegicus, UniProt Q62768); test: photolabeling, LC-MS/MS; conditions: covalent (photoaffinity), site Glu-582
Munc13-1 C1 (WT) [2] = molecular target: Munc13-1 C1 (WT) (Rattus norvegicus, UniProt Q62768, E582H); test: intrinsic fluorescence quenching, logistic fit
Procedure, shortened: (§1)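 GST-fused Munc13-1 C1 domain (wild type or Glu-582 mutant) was expressed in E. coli BL21 DE3 gold, affinity-purified and thrombin-cleaved. Protein was held at 1 μM in 50 mM Tris, 100 mM NaCl, pH 7.4. Alcohols were added neat or from a 0.25 M DMSO stock, at 1–250, 1–150 or 1–5 mM depending on the alcohol. After 15 min incubation, samples were excited at 280 nm. Emission at 348–350 nm was buffer-corrected and fitted to a logistic equation; runs were done in triplicate.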

Munc13-1 C1 (WT) [3] = molecular target: Munc13-1 C1 (WT) (Rattus norvegicus, UniProt Q62768, E582L); test: intrinsic fluorescence quenching, logistic fit
Procedure, shortened: as §1

Munc13-1 C1 (WT) [4] = molecular target: Munc13-1 C1 (WT) (Rattus norvegicus, UniProt Q62768, E582A); test: intrinsic fluorescence quenching, logistic fit
Procedure, shortened: as §1

Munc13-1 C1 (WT) [5] = molecular target: T1, Munc13-1 C1 (WT); test: intrinsic fluorescence quenching, logistic fit
Procedure, shortened: as §1

| Compound | photolabeling, LC-MS/MS; fluorescence quenching (Munc13-1 C1 (WT) [1]) | EC50 (Munc13-1 C1 (WT) [2]) | EC50 (Munc13-1 C1 (WT) [3]) | EC50 (Munc13-1 C1 (WT) [4]) | EC50 (Munc13-1 C1 (WT) [5]) |
| --- | --- | --- | --- | --- | --- |
| CC1(CCO)N=N1 [3-azibutanol] | 3-azibutanol labeled the Munc13-1 C1 at the Glu-582 site |  |  |  |  |
| CCCCO [Butanol] |  | 75.3 ± 1.9 mM | 70.5 ± 1.8 mM | 59.9 ± 0.9 mM | 25.8 ± 1.1 mM |
| CCO [Ethanol] |  |  |  |  | 51.7 ± 2.8 mM |
| CCCCCCCCO [Octanol] |  | 1.1 ± 0.07 mM | 3.3 ± 0.06 mM | 2.6 ± 0.2 mM | 0.7 ± 0.03 mM |
